Laboratory results as given in ChEMBL document CHEMBL1153955, “Indolylarylsulfones bearing natural and unnatural amino acids. Discovery of potent inhibitors of HIV-1 non-nucleoside wild type and resistant mutant strains reverse transcriptase and coxsackie B4 virus” (J Med Chem, 2009).

What was measured:
[1] = system: Respiratory syncytial virus; assay: Antiviral activity against RSV Long in human HeLa cells assessed as protection against virus-induced cytopathicity; assay type: functional, organism-based
In short: (§1)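 Confluent cell monolayers inoculated with 100 CCID₅₀ virus. After 1-2 h adsorption, residual virus removed and cultures incubated with varying compound concentrations. Cytopathicity scored once it reached completion in untreated infected controls. EC₅₀ = dose reducing virus-induced cytopathogenicity by 50%.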

[2] = system: Vesicular stomatitis virus; assay: Antiviral activity against VSV in human HeLa cells assessed as protection against virus-induced cytopathicity; assay type: functional, organism-based
[3] = system: Human immunodeficiency virus 1; assay: Antiviral activity against HIV1 3B in human CEM cells assessed as protection against virus-induced cytopathicity after 4 days; assay type: functional, organism-based; conditions: Human immunodeficiency virus 1, 3B, CCRF-CEM, 96 h
In short: (§2)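 CEM cells (~3 × 10⁵ cells/mL) infected with ~100 CCID₅₀ per mL of HIV-1 (IIIB) or HIV-2 (ROD), then seeded into wells containing compound dilutions. After 4 days at 37 °C, syncytium (giant cell) formation was examined microscopically. EC₅₀ = concentration protecting CEM cells from HIV cytopathicity by 50%.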

[4] = system: Human immunodeficiency virus 2; assay: Antiviral activity against HIV2 ROD in human CEM cells assessed as protection against virus-induced cytopathicity after 4 days; assay type: functional, organism-based; conditions: Human immunodeficiency virus 2, ROD, CCRF-CEM, 96 h; in short: as §2
L1210 = assay: Antiproliferative activity against mouse L1210 cells after 2 days; assay type: cell-based; conditions: L1210, 48 h
In short: (§3)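 Cells seeded at 5 × 10⁴ to 7.5 × 10⁴ cells/200 µL with or without serial compound dilutions; incubated at 37 °C for 2 days (L1210) or 3 days (Molt4/C8, CEM). Cell numbers counted with a Coulter counter. CC₅₀ = concentration reducing proliferation by 50% versus untreated controls, read from plots of cell number (% of control) against concentration. Means of at least two independent experiments.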

[5] = Antiproliferative activity against human Molt4/C8 cells after 3 days; assay type: cell-based; conditions: MOLT-4, 72 h; in short: as §3
CCRF-CEM = assay: Antiproliferative activity against human CEM cells after 3 days; assay type: cell-based; conditions: 72 h; in short: as §3
[6] = system: Human immunodeficiency virus 1; assay: Antiviral activity against HIV1 with reverse transcriptase L100I mutation in human CEM cells assessed as protection against virus-induced cytopathicity; assay type: functional, organism-based; conditions: Human immunodeficiency virus 1, CCRF-CEM
In short: (§4)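 CEM cells (~3 × 10⁵ cells/mL) were infected with ~100 CCID₅₀ virus per mL and seeded with serial compound dilutions. After 4 days at 37 °C, syncytium (giant cell) formation was scored microscopically. EC₅₀ is the concentration giving 50% protection against virus cytopathicity.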

[7] = system: Human immunodeficiency virus 1; assay: Antiviral activity against HIV1 with reverse transcriptase K103N mutation in human CEM cells assessed as protection against virus-induced cytopathicity; assay type: functional, organism-based; conditions: Human immunodeficiency virus 1, CCRF-CEM; in short: as §4
[8] = system: Human immunodeficiency virus 1; assay: Antiviral activity against HIV1 with reverse transcriptase Y181C mutation in human CEM cells assessed as protection against virus-induced cytopathicity; assay type: functional, organism-based; conditions: Human immunodeficiency virus 1, CCRF-CEM; in short: as §4
[9] = system: Human immunodeficiency virus 1; assay: Antiviral activity against HIV1 with reverse transcriptase Y181I mutation in human CEM cells assessed as protection against virus-induced cytopathicity; assay type: functional, organism-based; conditions: Human immunodeficiency virus 1, CCRF-CEM; in short: as §4
[10] = system: Human immunodeficiency virus 1; assay: Antiviral activity against HIV1 with reverse transcriptase Y188L mutation in human CEM cells assessed as protection against virus-induced cytopathicity; assay type: functional, organism-based; conditions: Human immunodeficiency virus 1, CCRF-CEM; in short: as §4
[11] = target: Human immunodeficiency virus type 1 reverse transcriptase (Human immunodeficiency virus 1, UniProt Q72547); assay: Inhibition of HIV1 reverse transcriptase p66/p51; conditions: read-out: IC50
[12] = target: Human immunodeficiency virus type 1 reverse transcriptase (Human immunodeficiency virus 1, UniProt Q72547, L100I); assay: Inhibition of HIV1 reverse transcriptase p66/p51 L100I mutant; conditions: read-out: IC50
In short: (§5)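 Substrate was 0.5 µg poly(rA)/oligo(dT) 10:1 (0.3 µM 3′-OH ends) with 10 µM [³H]dTTP, at 37 °C. Acid-precipitable radioactivity was counted on GF/C filters after TCA washes.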

[13] = target: Human immunodeficiency virus type 1 reverse transcriptase (Human immunodeficiency virus 1, UniProt Q72547, K103N); assay: Inhibition of HIV1 reverse transcriptase p66/p51 K103N mutant; conditions: read-out: IC50; in short: as §5
[14] = target: Human immunodeficiency virus type 1 reverse transcriptase (Human immunodeficiency virus 1, UniProt Q72547, Y181I); assay: Inhibition of HIV1 reverse transcriptase p66/p51 Y181I mutant; conditions: read-out: IC50; in short: as §5
[15] = Cytotoxicity against human HeLa cells assessed as drug level causing microscopically detectable alteration of normal cell morphology after 3 days; assay type: cell-based
In short: (§6)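 Serial compound dilutions added to confluent HeLa or Vero monolayers. MCC = minimum concentration causing microscopically detectable alteration of cell morphology after 3 days of incubation.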

[16] = Cytotoxicity against african green monkey Vero cells assessed as drug level causing microscopically detectable alteration of normal cell morphology after 3 days; assay type: cell-based; conditions: chlorocebus sabaeus; in short: as §6
Coxsackievirus B4 [17] = assay: Antiviral activity against Coxsackievirus B4 in human HeLa cells assessed as protection against virus-induced cytopathicity; assay type: functional, organism-based; conditions: Enterovirus B; in short: as §1
Coxsackievirus B4 [18] = assay: Antiviral activity against Coxsackievirus B4 in african green monkey Vero cells assessed as protection against virus-induced cytopathicity; assay type: functional, organism-based; conditions: Enterovirus B; in short: as §1
Human respirovirus 3 = assay: Antiviral activity against Parainfluenza virus type 3 in african green monkey Vero cells assessed as protection against virus-induced cytopathicity; assay type: functional, organism-based; conditions: Human respirovirus 3, Vero; in short: as §1
[19] = system: Mammalian orthoreovirus 1; assay: Antiviral activity against Reovirus 1 in african green monkey Vero cells assessed as protection against virus-induced cytopathicity; assay type: functional, organism-based; conditions: Mammalian orthoreovirus 1, Vero; in short: as §1
Sindbis virus = assay: Antiviral activity against Sindbis virus in african green monkey Vero cells assessed as protection against virus-induced cytopathicity; assay type: functional, organism-based; in short: as §1
Punta Toro virus = assay: Antiviral activity against Punta Toro virus in african green monkey Vero cells assessed as protection against virus-induced cytopathicity; assay type: functional, organism-based; in short: as §1
[20] = Cytotoxicity against human HEL cells assessed as drug level causing microscopically detectable alteration of normal cell morphology after 3 days; assay type: cell-based
Human alphaherpesvirus 1 [21] = assay: Antiviral activity against HSV1 KOS in human HEL cells assessed as protection against virus-induced cytopathicity; assay type: functional, organism-based; conditions: Human alphaherpesvirus 1, KOS
Human alphaherpesvirus 2 = assay: Antiviral activity against HSV2 G in human HEL cells assessed as protection against virus-induced cytopathicity; assay type: functional, organism-based; conditions: Human alphaherpesvirus 2, strain G; in short: as §1
Vaccinia virus = assay: Antiviral activity against Vaccinia virus Lederle in human HEL cells assessed as protection against virus-induced cytopathicity; assay type: functional, organism-based; conditions: Orthopoxvirus vaccinia
[22] = system: Vesicular stomatitis virus; assay: Antiviral activity against VSV in human HEL cells assessed as protection against virus-induced cytopathicity; assay type: functional, organism-based
Human alphaherpesvirus 1 [23] = assay: Antiviral activity against thymidine kinase deficient and acyclovir resistant HSV1 KOS in human HEL cells assessed as protection against virus-induced cytopathicity; assay type: functional, organism-based; conditions: Human alphaherpesvirus 1, KOS
[24] = Cytotoxicity against MDCK cells assessed as drug level causing microscopically detectable alteration of normal cell morphology; assay type: cell-based, Canis lupus familiaris; conditions: dog
[25] = Cytotoxicity against MDCK cells by MTS assay; assay type: cell-based, Canis lupus familiaris; conditions: dog
Influenza A virus [26] = assay: Antiviral activity against influenza H1N1 virus in MDCK cells assessed as reduction of virus-induced cytopathicity by visual cytopathic effect scoring method; assay type: functional, organism-based
Influenza A virus [27] = assay: Antiviral activity against influenza H1N1 virus in MDCK cells assessed as reduction of virus-induced cytopathicity by MTS method; assay type: functional, organism-based; conditions: Influenza A virus, H1N1, MDCK
Influenza A virus H3N2 [28] = assay: Antiviral activity against influenza H3N2 virus in MDCK cells assessed as reduction of virus-induced cytopathicity by visual cytopathic effect scoring method; assay type: functional, organism-based
Influenza A virus H3N2 [29] = assay: Antiviral activity against influenza H3N2 virus in MDCK cells assessed as reduction of virus-induced cytopathicity by MTS method; assay type: functional, organism-based
Influenza B virus [30] = assay: Antiviral activity against influenza B virus in MDCK cells assessed as reduction of virus-induced cytopathicity by visual cytopathic effect scoring method; assay type: functional, organism-based
Influenza B virus [31] = assay: Antiviral activity against influenza B virus in MDCK cells assessed as reduction of virus-induced cytopathicity by MTS method; assay type: functional, organism-based
[32] = Cytotoxicity against feline CRFK cells by MTS assay; assay type: cell-based, Felis catus; conditions: cat
Feline coronavirus = assay: Antiviral activity against Feline coronavirus in feline […] cells assessed as inhibition of virus-induced cytopathicity; assay type: functional, organism-based; conditions: Alphacoronavirus 1
Felid alphaherpesvirus 1 = assay: Antiviral activity against Feline herpesvirus in feline […] cells assessed as inhibition of virus-induced cytopathicity; assay type: functional, organism-based

## Cc1cc(C)cc(S(=O)(=O)c2c(C(=O)NCCC(N)=O)[nH]c3ccc(Cl)cc23)c1
[1]
  EC50: > 4 µM
[2]
  EC50: > 4 µM
[3]
  EC50: 0.001 µM
[4]
  EC50: > 10 µM
L1210
  IC50: 26 µM
[5]
  IC50: 9 µM
CCRF-CEM
  IC50: 16 µM
[6]
  IC50: 0.007 µM
[7]
  IC50: 0.019 µM
[8]
  IC50: 0.078 µM
[9]
  IC50: > 1 µM
[10]
  IC50: ≥ 1 µM
[11]
  IC50: 0.027 µM
[12]
  IC50: 0.143 µM
[13]
  IC50: 0.351 µM
[14]
  IC50: 5.05 µM
[15]
  MCC at 72 h: 20 µM
[16]
  MCC at 72 h: 100 µM
Coxsackievirus B4 [17]
  EC50: > 4 µM
Coxsackievirus B4 [18]
  EC50: 12 µM
Human respirovirus 3
  EC50: > 20 µM
[19]
  EC50: > 20 µM
Sindbis virus
  EC50: > 20 µM
Punta Toro virus
  EC50: > 20 µM
[20]
  MCC at 72 h: 20 µM
Human alphaherpesvirus 1 [21]
  EC50: > 4 µM
Human alphaherpesvirus 2
  EC50: > 4 µM
Vaccinia virus
  EC50: > 4 µM
[22]
  EC50: > 4 µM
Human alphaherpesvirus 1 [23]
  EC50: > 4 µM
[24]
  MCC: 20 µM
[25]
  CC50: 9.7 µM
Influenza A virus [26]
  EC50: > 4 µM
Influenza A virus [27]
  EC50: > 4 µM
Influenza A virus H3N2 [28]
  EC50: > 4 µM
Influenza A virus H3N2 [29]
  EC50: > 4 µM
Influenza B virus [30]
  EC50: > 4 µM
Influenza B virus [31]
  EC50: > 4 µM
[32]
  CC50: 1.7 µM
Feline coronavirus
  EC50: > 4 µM
Felid alphaherpesvirus 1
  EC50: > 4 µM
